Assay results reported in ChEMBL document CHEMBL1129682, “(S)-(-)-4-[4-[2-(isochroman-1-yl)ethyl]-piperazin-1-yl] benzenesulfonamide, a selective dopamine D4 antagonist” (J Med Chem, 1996).

Assays:
[1] = biological target: Adrenergic receptor alpha-2 (Rattus norvegicus) (UniProt P22086+P19328+P22909); test: […] against binding of [3H]clonidine to cloned mammalian Alpha-2 adrenergic receptor expressed in cultured cells or from rat whole brain at 1 uM
D(1A) dopamine receptor = D(1A) dopamine receptor (Rattus norvegicus, UniProt P18901); test: Binding affinity of [3H]SCH-23,390 towards Dopamine receptor D1 in cloned mammalian receptor expressed in cultured cells or from rat whole brain.; type: cell-based
D(1A) dopamine receptor, sequence (P18901 whole entry): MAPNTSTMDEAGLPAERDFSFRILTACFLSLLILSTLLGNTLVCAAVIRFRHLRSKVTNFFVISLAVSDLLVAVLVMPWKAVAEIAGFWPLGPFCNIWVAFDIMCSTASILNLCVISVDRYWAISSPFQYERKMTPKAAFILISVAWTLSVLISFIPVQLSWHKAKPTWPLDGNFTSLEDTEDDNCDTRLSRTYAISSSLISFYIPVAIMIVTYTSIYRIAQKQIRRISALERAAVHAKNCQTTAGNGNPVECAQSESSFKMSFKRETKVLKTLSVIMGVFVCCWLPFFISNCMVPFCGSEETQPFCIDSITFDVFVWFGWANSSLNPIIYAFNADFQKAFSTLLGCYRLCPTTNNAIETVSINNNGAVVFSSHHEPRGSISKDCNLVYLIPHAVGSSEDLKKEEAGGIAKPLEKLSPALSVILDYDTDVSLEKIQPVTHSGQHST

D(4) dopamine receptor = biological target: T1, D(4) dopamine receptor (Rattus norvegicus, UniProt P30729); test: Binding affinity of [3H]spiperone towards Dopamine receptor D4 expressed in cultured cells or from rat whole brain.; type: cell-based
T1 sequence (P30729 whole entry): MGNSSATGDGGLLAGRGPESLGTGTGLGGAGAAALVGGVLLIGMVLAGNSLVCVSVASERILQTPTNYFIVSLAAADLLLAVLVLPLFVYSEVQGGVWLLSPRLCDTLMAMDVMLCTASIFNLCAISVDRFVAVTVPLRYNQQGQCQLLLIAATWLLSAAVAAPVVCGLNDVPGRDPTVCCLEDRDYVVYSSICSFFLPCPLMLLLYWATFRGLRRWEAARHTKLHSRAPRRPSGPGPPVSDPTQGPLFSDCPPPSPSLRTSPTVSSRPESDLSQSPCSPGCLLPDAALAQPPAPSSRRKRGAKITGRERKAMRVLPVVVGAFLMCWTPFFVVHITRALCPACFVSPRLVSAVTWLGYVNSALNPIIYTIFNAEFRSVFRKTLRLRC

D(3) dopamine receptor = D(3) dopamine receptor (Rattus norvegicus, UniProt P19020); test: Binding affinity of [3H]spiperone towards Dopamine receptor D3 in cloned mammalian receptor expressed in cultured cells or from rat whole brain.; type: cell-based
D(3) dopamine receptor, sequence (P19020 whole entry): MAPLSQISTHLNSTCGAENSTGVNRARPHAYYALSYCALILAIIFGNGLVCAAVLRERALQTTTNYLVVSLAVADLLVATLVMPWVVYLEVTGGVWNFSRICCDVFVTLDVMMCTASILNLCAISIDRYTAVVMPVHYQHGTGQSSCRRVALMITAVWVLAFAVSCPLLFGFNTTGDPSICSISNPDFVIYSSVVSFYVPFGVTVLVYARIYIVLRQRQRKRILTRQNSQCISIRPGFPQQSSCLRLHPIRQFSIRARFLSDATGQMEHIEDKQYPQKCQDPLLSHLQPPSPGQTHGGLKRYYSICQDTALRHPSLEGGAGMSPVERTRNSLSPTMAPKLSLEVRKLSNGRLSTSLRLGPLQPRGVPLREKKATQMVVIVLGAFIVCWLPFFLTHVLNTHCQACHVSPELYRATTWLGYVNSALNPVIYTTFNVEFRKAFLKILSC
How it was run: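 Radioligand displacement on membranes from cloned mammalian receptors expressed in cultured cells. D1 used [3H]SCH23390 and D3 used [3H]spiperone.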

D(2) dopamine receptor [2] = biological target: T2, D(2) dopamine receptor (Rattus norvegicus, UniProt P61169); test: Binding affinity to rat Dopamine receptor D2 expressed in CHO cells was determined using [3H]U-86170 as radioligand
T2 sequence (P61169 whole entry): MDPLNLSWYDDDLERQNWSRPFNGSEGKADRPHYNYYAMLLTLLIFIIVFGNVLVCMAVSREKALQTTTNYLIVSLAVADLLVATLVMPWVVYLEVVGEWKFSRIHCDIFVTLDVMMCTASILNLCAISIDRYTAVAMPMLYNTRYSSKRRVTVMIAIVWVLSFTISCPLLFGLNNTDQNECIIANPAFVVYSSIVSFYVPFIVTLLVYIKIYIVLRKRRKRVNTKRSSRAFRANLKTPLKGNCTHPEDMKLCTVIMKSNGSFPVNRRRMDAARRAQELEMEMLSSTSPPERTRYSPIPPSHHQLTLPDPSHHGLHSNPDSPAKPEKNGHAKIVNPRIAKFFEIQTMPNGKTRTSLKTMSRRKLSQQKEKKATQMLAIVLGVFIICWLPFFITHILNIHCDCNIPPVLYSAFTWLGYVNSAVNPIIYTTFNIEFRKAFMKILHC

[3] = biological target: T3, 5-hydroxytryptamine receptor 1A (Rattus norvegicus, UniProt P19327); test: Binding affinity of [3H]-8-OH-DPAT towards 5-hydroxytryptamine 1A receptor in cloned mammalian receptor expressed in cultured cells or from rat whole brain.; type: cell-based
T3 sequence (P19327 whole entry): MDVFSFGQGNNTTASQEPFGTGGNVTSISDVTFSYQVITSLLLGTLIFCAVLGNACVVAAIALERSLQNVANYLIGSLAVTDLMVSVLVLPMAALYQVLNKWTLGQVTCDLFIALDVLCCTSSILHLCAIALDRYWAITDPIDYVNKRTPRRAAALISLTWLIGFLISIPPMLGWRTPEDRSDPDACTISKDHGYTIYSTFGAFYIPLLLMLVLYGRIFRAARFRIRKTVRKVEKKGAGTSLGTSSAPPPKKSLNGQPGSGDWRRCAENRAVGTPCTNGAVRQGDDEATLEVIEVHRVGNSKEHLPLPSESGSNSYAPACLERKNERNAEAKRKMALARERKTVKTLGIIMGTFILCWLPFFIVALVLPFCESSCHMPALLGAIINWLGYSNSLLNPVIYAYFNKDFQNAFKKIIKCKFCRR
How it was run: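 Radioligand displacement with [3H]-8-OH-DPAT on membranes from cloned mammalian 5-HT1A receptor expressed in cultured cells.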

[4] = biological target: Serotonin 2 (5-HT2) receptor (Rattus norvegicus, UniProt P30994+P08909+P14842); test: Binding affinity of [3H]ketanserin towards 5-hydroxytryptamine 2 receptor in cloned mammalian receptor expressed in cultured cells or from rat whole brain.; type: cell-based
[5] = biological target: Adrenergic receptor alpha-1 (Rattus norvegicus) (UniProt P15823+P23944+P43140); test: (§1) […] against binding of [3H]prazosin to cloned mammalian Alpha-1 adrenergic receptor expressed in cultured cells or from rat whole brain […]; type: cell-based
[6] = biological target: T4, Adrenergic receptor alpha-2 (Rattus norvegicus, UniProt P22086+P19328+P22909); test: […] against binding of [3H]clonidine to cloned mammalian Alpha-2 adrenergic receptor expressed in cultured cells or from rat whole brain
T4 sequence (P22086 whole entry): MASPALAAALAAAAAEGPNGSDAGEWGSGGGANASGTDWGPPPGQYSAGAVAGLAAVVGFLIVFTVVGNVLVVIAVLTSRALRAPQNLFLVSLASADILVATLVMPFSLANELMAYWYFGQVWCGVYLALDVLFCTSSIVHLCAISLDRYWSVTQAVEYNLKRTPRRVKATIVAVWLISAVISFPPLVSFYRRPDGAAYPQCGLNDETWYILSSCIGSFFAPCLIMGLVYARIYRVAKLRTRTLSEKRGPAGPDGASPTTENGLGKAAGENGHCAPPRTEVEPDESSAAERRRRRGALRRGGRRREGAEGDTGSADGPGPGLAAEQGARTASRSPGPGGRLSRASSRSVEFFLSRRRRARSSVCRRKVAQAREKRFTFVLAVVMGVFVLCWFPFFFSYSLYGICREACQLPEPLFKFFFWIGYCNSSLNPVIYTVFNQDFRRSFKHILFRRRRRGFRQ
T4 sequence (P19328 whole entry): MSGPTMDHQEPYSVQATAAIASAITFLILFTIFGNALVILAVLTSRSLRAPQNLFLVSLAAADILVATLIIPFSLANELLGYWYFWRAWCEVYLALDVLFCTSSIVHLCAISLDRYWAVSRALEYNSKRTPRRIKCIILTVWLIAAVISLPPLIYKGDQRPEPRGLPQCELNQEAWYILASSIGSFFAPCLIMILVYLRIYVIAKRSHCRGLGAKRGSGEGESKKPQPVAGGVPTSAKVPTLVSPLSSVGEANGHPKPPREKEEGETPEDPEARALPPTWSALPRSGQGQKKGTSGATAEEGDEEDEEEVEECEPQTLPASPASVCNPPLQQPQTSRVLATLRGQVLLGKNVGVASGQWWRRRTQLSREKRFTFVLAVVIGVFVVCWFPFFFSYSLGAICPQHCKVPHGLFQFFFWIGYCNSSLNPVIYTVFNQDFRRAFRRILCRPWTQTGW
T4 sequence (P22909 whole entry): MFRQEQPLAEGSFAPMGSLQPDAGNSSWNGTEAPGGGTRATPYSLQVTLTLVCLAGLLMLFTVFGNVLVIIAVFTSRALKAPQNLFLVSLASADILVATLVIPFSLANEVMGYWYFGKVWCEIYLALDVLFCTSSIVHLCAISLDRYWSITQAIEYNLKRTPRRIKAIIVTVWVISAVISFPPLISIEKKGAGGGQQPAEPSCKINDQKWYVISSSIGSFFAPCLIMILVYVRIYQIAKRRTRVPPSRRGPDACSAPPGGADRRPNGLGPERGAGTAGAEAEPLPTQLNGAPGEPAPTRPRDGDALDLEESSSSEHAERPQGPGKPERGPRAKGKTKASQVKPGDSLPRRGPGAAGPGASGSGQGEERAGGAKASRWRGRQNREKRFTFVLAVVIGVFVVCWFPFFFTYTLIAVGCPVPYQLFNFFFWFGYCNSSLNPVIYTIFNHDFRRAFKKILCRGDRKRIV

[7] = biological target: T5, Adrenergic receptor alpha-1 (Rattus norvegicus, UniProt P15823+P23944+P43140); test: as §1; type: cell-based
T5 sequence (P15823 whole entry): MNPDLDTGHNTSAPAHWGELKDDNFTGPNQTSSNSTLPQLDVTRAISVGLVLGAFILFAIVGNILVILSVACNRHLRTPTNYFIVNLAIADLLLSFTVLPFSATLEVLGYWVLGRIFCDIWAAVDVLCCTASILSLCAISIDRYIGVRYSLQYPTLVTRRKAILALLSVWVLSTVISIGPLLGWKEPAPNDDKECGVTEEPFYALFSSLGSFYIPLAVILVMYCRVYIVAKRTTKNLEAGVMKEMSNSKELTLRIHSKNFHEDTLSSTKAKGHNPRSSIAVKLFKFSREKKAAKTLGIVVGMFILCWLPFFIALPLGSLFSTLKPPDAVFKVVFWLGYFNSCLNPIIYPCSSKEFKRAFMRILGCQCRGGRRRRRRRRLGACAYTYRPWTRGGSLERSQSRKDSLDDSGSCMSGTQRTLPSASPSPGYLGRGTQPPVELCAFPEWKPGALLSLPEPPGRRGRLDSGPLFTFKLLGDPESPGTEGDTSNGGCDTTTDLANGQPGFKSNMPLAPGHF
T5 sequence (P23944 whole entry): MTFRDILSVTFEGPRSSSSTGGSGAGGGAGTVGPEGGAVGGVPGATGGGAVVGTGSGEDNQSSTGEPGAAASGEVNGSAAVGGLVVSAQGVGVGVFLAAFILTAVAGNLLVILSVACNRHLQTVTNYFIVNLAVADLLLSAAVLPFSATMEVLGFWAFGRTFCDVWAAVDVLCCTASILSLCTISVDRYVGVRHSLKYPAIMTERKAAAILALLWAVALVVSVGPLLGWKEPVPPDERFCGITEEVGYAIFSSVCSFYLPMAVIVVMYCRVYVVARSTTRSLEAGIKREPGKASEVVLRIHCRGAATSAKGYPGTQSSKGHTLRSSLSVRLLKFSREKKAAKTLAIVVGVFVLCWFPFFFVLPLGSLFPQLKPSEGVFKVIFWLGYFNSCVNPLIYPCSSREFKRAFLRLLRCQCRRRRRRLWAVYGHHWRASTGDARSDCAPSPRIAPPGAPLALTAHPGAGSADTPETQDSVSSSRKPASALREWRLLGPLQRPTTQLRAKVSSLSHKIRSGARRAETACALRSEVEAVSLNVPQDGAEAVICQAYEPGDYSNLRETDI
T5 sequence (P43140 whole entry): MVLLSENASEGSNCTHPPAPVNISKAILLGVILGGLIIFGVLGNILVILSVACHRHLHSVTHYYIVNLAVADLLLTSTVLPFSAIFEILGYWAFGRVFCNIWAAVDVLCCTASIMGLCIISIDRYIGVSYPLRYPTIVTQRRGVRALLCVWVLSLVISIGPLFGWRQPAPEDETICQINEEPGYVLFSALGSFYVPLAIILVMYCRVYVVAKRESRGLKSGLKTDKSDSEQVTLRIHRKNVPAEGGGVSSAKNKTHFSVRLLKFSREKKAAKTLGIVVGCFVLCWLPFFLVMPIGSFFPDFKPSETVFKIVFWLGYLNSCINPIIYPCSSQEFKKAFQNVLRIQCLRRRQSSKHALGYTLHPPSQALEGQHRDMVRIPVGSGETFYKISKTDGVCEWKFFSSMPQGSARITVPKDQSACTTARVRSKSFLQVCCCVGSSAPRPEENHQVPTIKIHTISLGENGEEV

D(2) dopamine receptor [8] = biological target: T2, D(2) dopamine receptor; test: Binding affinity of [3H]U-86170 towards Dopamine receptor D2 in cloned mammalian receptor expressed in cultured cells or from rat whole brain; type: cell-based
Translocator protein [9] = biological target: Translocator protein (Rattus norvegicus, UniProt P16257); test: Displacement of [3H]PK11195 binding from peripheral benzodiazepine receptor in C6 rat glioma cell line; type: cell-based
Translocator protein (Rattus norvegicus, UniProt P16257), sequence (P16257 whole entry, looked up): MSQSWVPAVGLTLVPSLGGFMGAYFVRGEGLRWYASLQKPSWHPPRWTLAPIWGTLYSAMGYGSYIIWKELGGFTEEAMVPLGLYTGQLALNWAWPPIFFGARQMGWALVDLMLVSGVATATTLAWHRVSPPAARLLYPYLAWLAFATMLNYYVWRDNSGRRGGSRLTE

Translocator protein [10] = biological target: Translocator protein (Mus musculus, UniProt P50637); test: Displacement of [3H]PK11195 binding from peripheral benzodiazepine receptor in MA-10 mouse tumor Leydig cells; type: cell-based
Translocator protein (Mus musculus, UniProt P50637), sequence (P50637 whole entry, looked up): as the sequence (P16257 whole entry, looked up) above, with S2P, Q3E, I67V, E77D, V110A, M113L, M149V, T168P counted along it

## COc1ccc(N2CCN(CC[C@@H]3OCCc4ccccc43)CC2)cc1
[1]
  inhibition: 9%
D(1A) dopamine receptor
  Ki: > 2400 nM
D(4) dopamine receptor
  Ki: 2.2 nM
D(3) dopamine receptor
  Ki: 1300 nM
D(2) dopamine receptor [2]
  Ki: 790 nM
[3]
  Ki: 490 nM
[4]
  Ki: 28 nM
[5]
  inhibition: 20%

## Cc1ccc2c(c1)C(N1CCN(C)CC1)=Nc1cccnc1N2
D(4) dopamine receptor
  Ki: 21 nM

## COc1ccc(N2CCN(CCC3OCCc4ccccc43)CC2)cc1 (stereo unspecified)
D(1A) dopamine receptor
  Ki: > 2400 nM
D(4) dopamine receptor
  Ki: 1.4 nM
D(3) dopamine receptor
  Ki: 1200 nM
[6]
  Ki: 1800 nM
[7]
  Ki: 1280 nM
D(2) dopamine receptor [8]
  Ki: 1100 nM
[3]
  Ki: 1100 nM
[4]
  Ki: 76 nM

## Fc1ccc(N2CCN(CCC3OCCc4ccccc43)CC2)cc1 (stereo unspecified)
D(1A) dopamine receptor
  Ki: 410 nM
D(4) dopamine receptor
  Ki: 3 nM
D(3) dopamine receptor
  Ki: 240 nM
[6]
  Ki: 140 nM
[7]
  Ki: 38 nM
D(2) dopamine receptor [8]
  Ki: 160 nM
[3]
  Ki: 120 nM
[4]
  Ki: 5.8 nM

## NS(=O)(=O)c1ccc(N2CCN(CC[C@@H]3OCCc4ccccc43)CC2)cc1 [SONEPIPRAZOLE]
D(4) dopamine receptor
  Ki: 7.2 nM
D(3) dopamine receptor
  Ki: 5800 nM
[6]
  Ki: > 2600 nM
[7]
  Ki: > 4900 nM
D(2) dopamine receptor [8]
  Ki: > 4300 nM
[3]
  Ki: > 3700 nM
[4]
  Ki: > 1800 nM

## CCCCCCN(CCCCCC)C(=O)Cc1c(-c2ccc(F)cc2)[nH]c2ccccc12
Translocator protein [9]
  IC50: 10 nM
Translocator protein [10]
  IC50: 10 nM

## NS(=O)(=O)c1ccc(N2CCN(CC[C@H]3OCCc4ccccc43)CC2)cc1
[1]
  inhibition: 15%
D(4) dopamine receptor
  Ki: 100 nM
D(3) dopamine receptor
  Ki: 2900 nM
D(2) dopamine receptor [8]
  Ki: 5600 nM
[3]
  Ki: 2400 nM
[5]
  inhibition: 41%

## CN1C(=O)CN=C(c2ccc(Cl)cc2)c2cc(Cl)ccc21 [RO-54864]
Translocator protein [10]
  IC50: 10 nM

## COc1ccc(N2CCN(CC[C@H]3OCCc4ccccc43)CC2)cc1
[1]
  inhibition: 0%
D(1A) dopamine receptor
  Ki: > 2400 nM
D(4) dopamine receptor
  Ki: 25 nM
D(3) dopamine receptor
  Ki: 220 nM
D(2) dopamine receptor [8]
  Ki: > 1800 nM
[3]
  Ki: > 1600 nM
[4]
  Ki: 30 nM
[5]
  inhibition: 36%

## COc1cc2c(cc1OC)C(CCN1CCN(c3ccc(F)cc3)CC1)OCC2 (stereo unspecified)
[1]
  inhibition: 75%
D(1A) dopamine receptor
  Ki: 26 nM
D(4) dopamine receptor
  Ki: 24 nM
D(2) dopamine receptor [8]
  Ki: 400 nM
[3]
  Ki: 93 nM
[4]
  Ki: 2.1 nM
[5]
  inhibition: 100%
